Values joined by “and” are separate entries in the source; they are usually repeats but may differ in a detail not shown here. Identical values can stand only once.
Test system: HEK-293T
Assay: Multiplex assay against HEK293T;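 on Population Tubulin-Different-Phenotype (%): share of the cells with healthy nuclei that show this phenotype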
Assay type: toxicity, cell-based
Conditions: human
In short: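 Four dyes were applied at seeding to live cells: Hoechst33342, BioTracker Green Microtubule Cytoskeleton Dye, MitoTracker Red and Annexin V Alexa Fluor 680. Imaging after compound addition used a CQ1 microscope at 37°C and 5% CO2. CellPathfinder machine-learning gating then sorted cells into Hoechst high-intensity objects or normal cells, normal cells into healthy, pyknosed or fragmented nuclei, and pyknosed cells into mitotic or apoptotic, with tubulin, mitochondrial-mass and membrane-permeability phenotypes given as per cents of healthy-nucleus cells.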

[1] = 12 h, 1 µM, compound concentration 1 uM, replicate 1
[2] = 12 h, 1 µM, compound concentration 1 uM, replicate 2
[3] = 12 h, 10 µM, compound concentration 10 uM, replicate 1
[4] = 12 h, 10 µM, compound concentration 10 uM, replicate 2
[5] = 24 h, 1 µM, compound concentration 1 uM, replicate 1
[6] = 24 h, 1 µM, compound concentration 1 uM, replicate 2
[7] = 24 h, 10 µM, compound concentration 10 uM, replicate 1
[8] = 24 h, 10 µM, compound concentration 10 uM, replicate 2
[9] = 48 h, 1 µM, compound concentration 1 uM, replicate 1
[10] = 48 h, 1 µM, compound concentration 1 uM, replicate 2
[11] = 48 h, 10 µM, compound concentration 10 uM, replicate 1
[12] = 48 h, 10 µM, compound concentration 10 uM, replicate 2

CC(/C=C1\SC(=S)N(CCCC(=O)Nc2ccc(C(=O)O)c(O)c2)C1=O)=C\c1ccccc1
Population Apoptotic (%) [1]: 38% | Population Fragmented Nuclei (%) [1]: 11% | Population Healthy Nuclei (%) [1]: 34% | Population Hoechst High Intensity Objects (%) [1]: 9% | Population Membrane Permeable-Phenotype (%) [1]: 3% | Population Mitochondria Different-Phenotype (%) [1]: 68% | Population Mitotic Cells (%) [1]: 61% | Population Normal (%) [1]: 90% | Population Pyknosed Nuclei (%) [1]: 53% | Population Tubulin-Different-Phenotype (%) [1]: 34% | Total Cell Count [1]: 251 | Population Apoptotic (%) [2]: 5% | Population Fragmented Nuclei (%) [2]: 2% | Population Healthy Nuclei (%) [2]: 44% | Population Hoechst High Intensity Objects (%) [2]: 2% | Population Membrane Permeable-Phenotype (%) [2]: 9% | Population Mitochondria Different-Phenotype (%) [2]: 20% | Population Mitotic Cells (%) [2]: 94% | Population Normal (%) [2]: 97% | Population Pyknosed Nuclei (%) [2]: 52% | Population Tubulin-Different-Phenotype (%) [2]: 21% | Total Cell Count [2]: 242 | Population Apoptotic (%) [3]: 40% | Population Fragmented Nuclei (%) [3]: 10% | Population Healthy Nuclei (%) [3]: 35% | Population Hoechst High Intensity Objects (%) [3]: 13% | Population Membrane Permeable-Phenotype (%) [3]: 6% | Population Mitochondria Different-Phenotype (%) [3]: 65% | Population Mitotic Cells (%) [3]: 59% | Population Normal (%) [3]: 86% | Population Pyknosed Nuclei (%) [3]: 54% | Population Tubulin-Different-Phenotype (%) [3]: 34% | Total Cell Count [3]: 255 | Population Apoptotic (%) [4]: 8% | Population Fragmented Nuclei (%) [4]: 5% | Population Healthy Nuclei (%) [4]: 50% | Population Hoechst High Intensity Objects (%) [4]: 1% | Population Membrane Permeable-Phenotype (%) [4]: 5% | Population Mitochondria Different-Phenotype (%) [4]: 5% | Population Mitotic Cells (%) [4]: 91% | Population Normal (%) [4]: 98% | Population Pyknosed Nuclei (%) [4]: 43% | Population Tubulin-Different-Phenotype (%) [4]: 8% | Total Cell Count [4]: 269 | Population Apoptotic (%) [5]: 41% | Population Fragmented Nuclei (%) [5]: 13% | Population Healthy Nuclei (%) [5]: 41% | Population Hoechst High Intensity Objects (%) [5]: 13% | Population Membrane Permeable-Phenotype (%) [5]: 1% | Population Mitochondria Different-Phenotype (%) [5]: 53% | Population Mitotic Cells (%) [5]: 58% | Population Normal (%) [5]: 86% | Population Pyknosed Nuclei (%) [5]: 45% | Population Tubulin-Different-Phenotype (%) [5]: 26% | Total Cell Count [5]: 263 | Population Apoptotic (%) [6]: 16% | Population Fragmented Nuclei (%) [6]: 5% | Population Healthy Nuclei (%) [6]: 62% | Population Hoechst High Intensity Objects (%) [6]: 1% | Population Membrane Permeable-Phenotype (%) [6]: 13% | Population Mitochondria Different-Phenotype (%) [6]: 10% | Population Mitotic Cells (%) [6]: 84% | Population Normal (%) [6]: 98% | Population Pyknosed Nuclei (%) [6]: 32% | Population Tubulin-Different-Phenotype (%) [6]: 30% | Total Cell Count [6]: 315 | Population Apoptotic (%) [7]: 41% | Population Fragmented Nuclei (%) [7]: 11% | Population Healthy Nuclei (%) [7]: 38% | Population Hoechst High Intensity Objects (%) [7]: 16% | Population Membrane Permeable-Phenotype (%) [7]: 2% | Population Mitochondria Different-Phenotype (%) [7]: 60% | Population Mitotic Cells (%) [7]: 58% | Population Normal (%) [7]: 83% | Population Pyknosed Nuclei (%) [7]: 49% | Population Tubulin-Different-Phenotype (%) [7]: 50% | Total Cell Count [7]: 261 | Population Apoptotic (%) [8]: 7% | Population Fragmented Nuclei (%) [8]: 2% | Population Healthy Nuclei (%) [8]: 72% | Population Hoechst High Intensity Objects (%) [8]: 1% | Population Membrane Permeable-Phenotype (%) [8]: 13% | Population Mitochondria Different-Phenotype (%) [8]: 5% | Population Mitotic Cells (%) [8]: 92% | Population Normal (%) [8]: 98% | Population Pyknosed Nuclei (%) [8]: 24% | Population Tubulin-Different-Phenotype (%) [8]: 23% | Total Cell Count [8]: 356 | Population Apoptotic (%) [9]: 31% | Population Fragmented Nuclei (%) [9]: 19% | Population Healthy Nuclei (%) [9]: 40% | Population Hoechst High Intensity Objects (%) [9]: 10% | Population Membrane Permeable-Phenotype (%) [9]: 4% | Population Mitochondria Different-Phenotype (%) [9]: 24% | Population Mitotic Cells (%) [9]: 68% | Population Normal (%) [9]: 89% | Population Pyknosed Nuclei (%) [9]: 40% | Population Tubulin-Different-Phenotype (%) [9]: 26% | Total Cell Count [9]: 330 | Population Apoptotic (%) [10]: 3% | Population Fragmented Nuclei (%) [10]: 4% | Population Healthy Nuclei (%) [10]: 83% | Population Hoechst High Intensity Objects (%) [10]: 3% | Population Membrane Permeable-Phenotype (%) [10]: 9% | Population Mitochondria Different-Phenotype (%) [10]: 3% | Population Mitotic Cells (%) [10]: 96% | Population Normal (%) [10]: 96% | Population Pyknosed Nuclei (%) [10]: 11% | Total Cell Count [10]: 570 | Population Apoptotic (%) [11]: 49% | Population Fragmented Nuclei (%) [11]: 17% | Population Healthy Nuclei (%) [11]: 44% | Population Hoechst High Intensity Objects (%) [11]: 12% | Population Membrane Permeable-Phenotype (%) [11]: 2% | Population Mitochondria Different-Phenotype (%) [11]: 26% | Population Mitotic Cells (%) [11]: 50% | Population Normal (%) [11]: 87% | Population Pyknosed Nuclei (%) [11]: 37% | Population Tubulin-Different-Phenotype (%) [11]: 29% | Total Cell Count [11]: 339 | Population Apoptotic (%) [12]: 12% | Population Fragmented Nuclei (%) [12]: 7% | Population Healthy Nuclei (%) [12]: 86% | Population Hoechst High Intensity Objects (%) [12]: 3% | Population Membrane Permeable-Phenotype (%) [12]: 9% | Population Mitochondria Different-Phenotype (%) [12]: 3% | Population Mitotic Cells (%) [12]: 87% | Population Normal (%) [12]: 96% | Population Pyknosed Nuclei (%) [12]: 6% | Population Tubulin-Different-Phenotype (%) [12]: 16% | Total Cell Count [12]: 675

c1ccc(-c2oc3ncnc(NC[C@@H]4CCCO4)c3c2-c2ccccc2)cc1
Population Apoptotic (%) [1]: 20% | Population Fragmented Nuclei (%) [1]: 13% and 15% | Population Healthy Nuclei (%) [1]: 57% and 66% | Population Hoechst High Intensity Objects (%) [1]: 11% and 13% | Population Mitotic Cells (%) [1]: 79% | Population Normal (%) [1]: 88% and 86% | Population Pyknosed Nuclei (%) [1]: 28% and 17% | Total Cell Count [1]: 692 and 563 | Population Healthy Nuclei (%) [2]: 74% and 83% | Population Hoechst High Intensity Objects (%) [2]: 2% and 1% | Population Mitotic Cells (%) [2]: 86% and 97% | Population Normal (%) [2]: 97% and 98% | Total Cell Count [2]: 938 and 1825 | Population Apoptotic (%) [3]: 72% | Population Fragmented Nuclei (%) [3]: 14% | Population Healthy Nuclei (%) [3]: 25% | Population Hoechst High Intensity Objects (%) [3]: 17% | Population Membrane Permeable-Phenotype (%) [3]: 3% | Population Mitochondria Different-Phenotype (%) [3]: 98% | Population Mitotic Cells (%) [3]: 27% | Population Normal (%) [3]: 82% | Population Pyknosed Nuclei (%) [3]: 59% | Population Tubulin-Different-Phenotype (%) [3]: 98% | Total Cell Count [3]: 263 | Population Apoptotic (%) [4]: 43% | Population Fragmented Nuclei (%) [4]: 4% | Population Healthy Nuclei (%) [4]: 31% | Population Hoechst High Intensity Objects (%) [4]: 7% | Population Membrane Permeable-Phenotype (%) [4]: 17% | Population Mitochondria Different-Phenotype (%) [4]: 71% | Population Mitotic Cells (%) [4]: 56% | Population Normal (%) [4]: 92% | Population Pyknosed Nuclei (%) [4]: 63% | Population Tubulin-Different-Phenotype (%) [4]: 90% | Total Cell Count [4]: 218 | Population Apoptotic (%) [5]: 28% and 21% | Population Fragmented Nuclei (%) [5]: 11% and 14% | Population Healthy Nuclei (%) [5]: 65% and 77% | Population Hoechst High Intensity Objects (%) [5]: 10% and 5% | Population Mitotic Cells (%) [5]: 71% and 78% | Population Normal (%) [5]: 89% and 94% | Total Cell Count [5]: 699 and 659 | Population Apoptotic (%) [6]: 8% and 3% | Population Healthy Nuclei (%) [6]: 74% | Population Hoechst High Intensity Objects (%) [6]: 2% and 3% | Population Mitotic Cells (%) [6]: 91% and 96% | Population Normal (%) [6]: 97% and 96% | Total Cell Count [6]: 1013 and 3002 | Population Apoptotic (%) [7]: 69% | Population Fragmented Nuclei (%) [7]: 20% | Population Healthy Nuclei (%) [7]: 19% | Population Hoechst High Intensity Objects (%) [7]: 23% | Population Membrane Permeable-Phenotype (%) [7]: 0% | Population Mitochondria Different-Phenotype (%) [7]: 94% | Population Mitotic Cells (%) [7]: 30% | Population Normal (%) [7]: 76% | Population Pyknosed Nuclei (%) [7]: 60% | Population Tubulin-Different-Phenotype (%) [7]: 94% | Total Cell Count [7]: 260 | Population Apoptotic (%) [8]: 43% | Population Fragmented Nuclei (%) [8]: 2% | Population Healthy Nuclei (%) [8]: 31% | Population Hoechst High Intensity Objects (%) [8]: 4% | Population Membrane Permeable-Phenotype (%) [8]: 16% | Population Mitochondria Different-Phenotype (%) [8]: 75% | Population Mitotic Cells (%) [8]: 56% | Population Normal (%) [8]: 95% | Population Pyknosed Nuclei (%) [8]: 66% | Population Tubulin-Different-Phenotype (%) [8]: 90% | Total Cell Count [8]: 222 | Population Apoptotic (%) [11]: 70% | Population Fragmented Nuclei (%) [11]: 26% | Population Healthy Nuclei (%) [11]: 16% | Population Hoechst High Intensity Objects (%) [11]: 23% | Population Membrane Permeable-Phenotype (%) [11]: 3% | Population Mitochondria Different-Phenotype (%) [11]: 96% | Population Mitotic Cells (%) [11]: 29% | Population Normal (%) [11]: 76% | Population Pyknosed Nuclei (%) [11]: 57% | Population Tubulin-Different-Phenotype (%) [11]: 93% | Total Cell Count [11]: 268 | Population Apoptotic (%) [12]: 48% | Population Fragmented Nuclei (%) [12]: 4% | Population Healthy Nuclei (%) [12]: 64% | Population Hoechst High Intensity Objects (%) [12]: 5% | Population Membrane Permeable-Phenotype (%) [12]: 19% | Population Mitochondria Different-Phenotype (%) [12]: 66% | Population Mitotic Cells (%) [12]: 51% | Population Normal (%) [12]: 94% | Population Pyknosed Nuclei (%) [12]: 31% | Population Tubulin-Different-Phenotype (%) [12]: 90% | Total Cell Count [12]: 272
